According to ChEMBL document CHEMBL2346497, “Synthesis of novel cognition enhancers with pyrazolo[5,1-c][1,2,4]benzotriazine core acting at γ-aminobutyric acid type A (GABA(A)) receptor” (Bioorg Med Chem, 2013):
Activity calls are given as the source filed them. The rule behind the calls is not given here.

Tests used:
Mus musculus [1] = experiment: Anxiolytic activity in CD1 albino mouse assessed as increase in time spent in illuminated side at 3 to 10 mg/kg, po administered 30 mins prior to testing measured for 5 mins by light-dark box test; assay type: functional, organism-based
Outline: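 Light/dark box: two equal acrylic compartments, one lit by a 60 W lamp, joined by a floor-level opening. Male CD-1 mice were dosed po in 1% CMC 30 min before the test, then placed in the centre of the lit side facing away from the dark side. Over 5 min, transfers and time in the light side were recorded, n = 8 mice per group.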

Rattus norvegicus [2] = experiment: Induction of acetylcholine release in Harlan Wistar rat parietal cortex at 10 mg/kg, ip measured within 120 mins by microdialysis method; assay type: functional, organism-based; set-up: dose 10 mg/kg
Outline: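 Microdialysis in the parietal cortex of male Wistar rats, with a horizontal tube implanted at AP 0.5 mm and H 2.3 mm from bregma. One day after surgery the tube was perfused with Ringer containing physostigmine. After a 1 h settling period, 20-min fractions were collected into HCl. Drug was given ip in 1% CMC at time 0. ACh was measured by HPLC with electrochemical detection, n = 6 rats.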

[3] = target: T1, Gamma-aminobutyric acid receptor subunit alpha-5 (Homo sapiens) (UniProt P31644); experiment: Displacement of [3H]Ro15-1788 from recombinant GABA-A alpha5beta2gamma2 receptor benzodiazepine binding site (unknown origin) at 10 uM after 1 hr relative to control
T1 sequence (whole entry): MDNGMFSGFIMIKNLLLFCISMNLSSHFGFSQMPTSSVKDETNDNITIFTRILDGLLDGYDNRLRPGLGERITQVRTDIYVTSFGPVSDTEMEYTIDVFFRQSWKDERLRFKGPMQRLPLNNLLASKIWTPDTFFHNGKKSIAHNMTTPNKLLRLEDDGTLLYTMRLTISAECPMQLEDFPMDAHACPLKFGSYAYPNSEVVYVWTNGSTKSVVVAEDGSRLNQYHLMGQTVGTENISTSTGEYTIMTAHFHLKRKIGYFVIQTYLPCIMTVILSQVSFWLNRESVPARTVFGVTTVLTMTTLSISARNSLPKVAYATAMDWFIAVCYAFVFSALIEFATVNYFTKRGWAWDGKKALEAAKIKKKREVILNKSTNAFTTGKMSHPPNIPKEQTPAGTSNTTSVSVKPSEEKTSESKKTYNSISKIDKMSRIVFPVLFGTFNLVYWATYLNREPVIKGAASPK

Rattus norvegicus [4] = experiment: Procognitive effect in Harlan Wistar rat assessed as exploring time of familiar rat during social investigatory behaviour at 3 mg/kg, po administered 30 mins prior to testing measured for 5 mins by social learning test (reference value: 27.6 secs); assay type: functional
Rattus norvegicus [5] = experiment: Procognitive effect in Harlan Wistar rat assessed as exploring time of familiar rat during social investigatory behaviour at 10 mg/kg, po administered 30 mins prior to testing measured for 5 mins by social learning test (reference value: 27.6 secs); assay type: functional
[6] = Displacement of [3H]Ro15-1788 from GABA-A receptor benzodiazepine binding site in bovine cerebral cortex membranes after 1 hr; assay type: cell membranes, Bos taurus, Membrane
Mus musculus [7] = experiment: Antiamnesic activity in CD1 albino mouse assessed as reversal of scopolamine-induced amnesia at 1 mg/kg, po administered 30 mins prior to scopolamine challenge measured after 24 hrs by passive avoidance test; assay type: functional, organism-based; set-up: dose 1 mg/kg
Outline: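 Step-through passive avoidance in male CD-1 mice (22–24 g). Test drugs were given po, suspended in 1% carboxymethylcellulose at 10 ml/kg, 30 min before the training session. For the antiamnesic arm, scopolamine 1.5 mg/kg was injected immediately after punishment. Retention latency was compared with CMC-treated controls, n = 10–12 mice per group.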

Question: Which results are given for Cc1cnn2c1n[n+]([O-])c1ccc(OCc3ccncc3)cc12?
Answer: Activity (Mus musculus [1]): inactive; Activity (Rattus norvegicus [2]): inactive; inhibition [3]: 36%; Time (Rattus norvegicus [4]): 43.2 s; Time (Rattus norvegicus [5]): 41.4 s; Ki [6]: 24.1 nM; Activity (Mus musculus [7]): Active
